# In publication PMC11238050 (Research and Practice in Thrombosis and Haemostasis, 2024):
# Like-named read-outs stand apart in the source and are kept apart here.
# Key:
# [1] = tested on: Human gel-filtered platelet; test: Thrombin-induced platelet aggregation assay; type: cell-based; settings: […] SAB, 0.02 U/mL thrombin
# Procedure, shortened: (§1)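 Human platelets in PRP or PIPES buffer, adjusted to 3.0 × 10^8/mL and preincubated 10 min at 37 °C with test compound in PBS (pH 7.4; 0.1–0.3 mM) or PBS alone. Agonists were bovine thrombin 0.02 U/mL, collagen 5 μg/mL or ADP 20 μM. Light-transmission aggregometry was run at 37 °C with stirring at 1000 rpm and recorded for at least 8 min.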
# [2] = tested on: human platelet; type: cell-based
# [3] = tested on: platelets (gel-filtered / PRP); test: Collagen- and ADP-induced platelet aggregation; type: cell-based, human
# Procedure, shortened: as §1
# [4] = tested on: human blood clot; test: Whole blood clot formation assay; settings: 0.3 mM SAB
# Procedure, shortened: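 Blood was diluted 3-fold and treated with test compound (0.3 mM final, in PBS) or blank PBS. It was recalcified with 1 mM CaCl2 plus 2 U/mL thrombin and incubated 90 min at 37 °C. Clots were removed from the serum, and dry weight was measured after 24 h at room temperature (20 °C).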
# [5] = tested on: human platelet-poor plasma coagulation; test: Prothrombin time and activated partial thromboplastin time measurement; settings: 0.6 mM SAB, human cell-free plasma
# Procedure, shortened: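 Human platelet-poor plasma was tested in a steel-ball coagulometer. For PT, RecombiPlasTin 2G and its diluent stood 20 min at room temperature, were mixed 1:1 and warmed 5 min at 37 °C, then added to plasma (2:1 v/v). For aPTT, SynthASil was incubated 2 min at 37 °C, then 20 mM CaCl2 was added. Both end-points were time to solid gel.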
# [6] = tested on: cell-free human blood plasma coagulation; test: Clot turbidity assay; settings: read-out: EC50, delay of cell-free human blood plasma coagulation; clot turbidity at 405 nm, 37 °C, 0.1 U/mL thrombin
# [7] = tested on: human blood coagulation; test: Thromboelastography; settings: 0.3 mM SAB
# Procedure, shortened: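 Thromboelastography used citrated (3.2%) whole blood from healthy human donors, treated with test compound (0.3 mM) or an equal volume of PBS. Samples were recalcified with 0.2 M CaCl2 stock and analysed on a TEG analyser.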
# [8] = tested on: thrombus formation in mouse cremaster arterioles; test: Laser-injury intravital microscopy thrombosis model; settings: 0.010 mM final in vivo SAB concentration, jugular vein injection
# Procedure, shortened: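 Mice received fluorescently labelled anti-GPIb antibody (1 µg/g) through a jugular vein cannula before injury. Test compound was injected via the jugular cannula to a 0.010 mM final in vivo level, calculated from body weight (80 µL/g blood volume). Multiple cremaster arteriole injuries were made with a pulsed nitrogen dye laser. Thrombus formation was imaged by intravital microscopy and quantified as platelet MFI.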
# [9] = tested on: human platelet thrombus formation; test: Collagen-coated perfusion chamber analysis; type: cell-based; settings: 0.32 mM SAB
# Procedure, shortened: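 Heparinised (5 U/mL) human whole blood was labelled with 1 μM DiOC6 for 20 min at 37 °C, then incubated with test compound or PBS for 10 min. It was perfused over a collagen-coated glass chamber for 3 min at 1800 or 300 s^−1. Platelet adhesion was recorded by fluorescence microscopy during perfusion, and thrombus mean fluorescence intensity was quantified.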
# [10] = tested on: carotid artery thrombosis; test: Ferric chloride carotid artery thrombosis model; type: in vivo, C57BL/6J mice; settings: 15 mpk SAB via tail vein at 50% flow reduction, 10% ferric chloride
# Procedure, shortened: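 Isoflurane-anaesthetised C57BL/6J mice (>8 weeks, 20–35 g) had filter paper soaked in 10% FeCl3 applied to the carotid adventitia for 180 s. The vessel was rinsed with warm saline. Doppler flow probe recorded flow for 30 min. At 50% flow reduction, test compound (15 mpk, ~0.3 mM blood level) or saline was given via the tail vein. Flow recovery and occlusion time were recorded.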
# [11] = biological target: T1, thrombin (Homo sapiens, UniProt P00734); test: Intrinsic fluorescence spectrophotometry binding, thrombin; settings: after 24 hours at room temperature
# [12] = biological target: T1, thrombin; test: Isothermal titration calorimetry, thrombin; type: binding; settings: ITC, 20 °C, PBS pH 7.4
# [13] = tested on: lysozyme; test: Isothermal titration calorimetry, lysozyme control; type: binding; settings: 20 μM lysozyme, 0.312 mM SAB titrant, 20 °C, PBS pH 7.4
# Procedure, shortened: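 ITC at 20 °C in PBS pH 7.4 was run with 20 μM lysozyme in the cell and test compound (0.312 mM) as titrant. Protocol: 60 s initial delay, 2 µL purge injection, then 34 injections of 8 µL every 300 s. The first point was discarded, and data were corrected for heat of dilution from titrant-into-buffer runs.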
# [14] = tested on: lysozyme; test: Intrinsic fluorescence spectrophotometry binding, lysozyme control; settings: SAB titrated with lysozyme 0 to 95.6 μM, 20 °C
# Procedure, shortened: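 Intrinsic fluorescence of test compound (27.2 ± 0.4 μM) in PBS, 20 °C, titrated with lysozyme 0–95.6 μM; blank PBS titrated separately. Excitation 382 nm, emission peak ~498 nm, with inner-filter correction. Integrated emission was averaged, normalised and plotted against protein concentration, then fitted to a binding model for apparent Kd. Four trials.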
# [15] = Stability of SAB in solution on storage and freeze-thaw; type: physicochemical; settings: inhibitory function for platelet aggregation
# [16] = flow cytometry, human platelets
# [17] = flow cytometry, thrombin-stimulated human platelets
substance,measurement,setting,value
Salvianolic acid B [SAB],platelet aggregation,[1],completely abolished
same,thrombin-induced platelet surface expression of Ricinus communis agglutinin-1 (RCA-1),[2],significantly reduced
same,thrombin-induced platelet surface expression of P-selectin,[2]; [16],significantly reduced
same,thrombin-induced platelet surface expression of annexin-V,[2]; [16],significantly reduced
same,binding of PAC-1 monoclonal antibody (αIIbβ3 integrin activation),[2]; [17],significantly decreased
same,binding of fibrinogen (αIIbβ3 integrin activation),[2]; [17],significantly decreased
same,ADP-induced platelet aggregation,"[3]; PRP, 20 μM ADP",attenuated
same,collagen-induced platelet aggregation,"[3]; gel-filtered platelets, 5 μg/mL collagen",attenuated
same,dry weight of the human blood clot,[4],significantly reduced
same,activated partial thromboplastin time (aPTT),[5],prolonged
same,prothrombin time (PT),[5],prolonged
same,EC50,[6],62 ± 70 µM
same,initiation of human blood coagulation (R-time) in TEG,[7],significantly prolonged
same,reduction of thrombus formation in mouse cremaster vessels (platelet MFI),[8],approximately 65% ± 5%
same,"human platelet thrombus formation, venous shear rate","[9]; 300 s^−1, collagen-coated chamber",significantly inhibited
same,"human platelet thrombus formation, arterial shear rate","[9]; 1800 s^−1, collagen-coated chamber",significantly inhibited
same,carotid blood flow,[10],rescued
same,vessel occlusion (time),[10],prolonged
same,decrease in the SAB-thrombin complex signal,[11],less than 3%
same,Hill coefficient nH,[12],1.1
same,ΔH1,[12],18 ± 1 kcal/mol
same,ΔH2,[12],180 ± 6 kcal/mol
same,−TΔS1,[12],-27 ± 1 kcal/mol
same,−TΔS2,[12],-185 ± 12 kcal/mol
same,Kd,[12]; read-out: Kd1,0.62 ± 0.08 µM
same,Kd,[12]; read-out: dissociation constant Kd2 (weak binding site),37 ± 4 µM
same,binding to lysozyme (ITC),[13],no interaction
same,binding to lysozyme (fluorescence),[14],no direct interactions
same,effect of prolonged storage in solution and repeated freeze-thaw cycles on SAB,[15],decreased SAB inhibitory function
